Reference: ChEMBL document CHEMBL5303300, “EUbOPEN Chemogenomics Library - Multiplex” (2023)
Values joined by “and” are separate entries in the source; they are usually repeats but may differ in a detail not shown here. Identical values can stand only once.

Assays:
HEK-293T = test: Multiplex assay against HEK293T; format: toxicity, cell-based; details: human, number of replicates 2
Outline: (§1)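 Phenotypes for tubulin, mitochondrial mass and membrane permeability are expressed as per cents of healthy-nucleus cells. Cells were stained live at seeding with Hoechst33342, BioTracker Green Microtubule Cytoskeleton Dye, MitoTracker Red and Annexin V Alexa Fluor 680, then imaged after compound addition on a CQ1 microscope at 37°C and 5% CO2. Machine-learning gating in CellPathfinder separated Hoechst high-intensity objects from normal cells, divided normal cells by nuclear state (healthy, pyknosed, fragmented) and divided pyknosed cells into mitotic or apoptotic.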

Fibroblast = test: Multiplex assay against human fibroblast; format: toxicity, cell-based; details: number of replicates 2; outline: as §1
[1] = 24 h, 10 µM, compound concentration 10 uM
[2] = 48 h, 1 µM, compound concentration 1 uM
[3] = 48 h, 10 µM, compound concentration 10 uM
[4] = 12 h, 1 µM, compound concentration 1 uM
[5] = 12 h, 10 µM, compound concentration 10 uM
[6] = 24 h, 1 µM, compound concentration 1 uM

## C[C@@H](Oc1cc(-n2cnc3ccc(OC4CCN(C)CC4)cc32)sc1C(N)=O)c1ccccc1Cl [GSK-579289A]
HEK-293T; [1]
  Population Mitochondria Different-Phenotype (%): 88% and 75%
  Population Mitotic Cells (%): 21% and 30%
  Population Normal (%): 76% and 84%
  Population Pyknosed Nuclei (%): 16% and 14%
  Population Tubulin-Different-Phenotype (%): 66% and 80%
  Total Cell Count: 362 and 350
HEK-293T; [2]
  Population Apoptotic (%): 68% and 63%
  Population Fragmented Nuclei (%): 3% and 4%
  Population Healthy Nuclei (%): 85% and 83%
  Population Hoechst High Intensity Objects (%): 6% and 13%
  Population Membrane Permeable-Phenotype (%): 1% and 0%
  Population Mitochondria Different-Phenotype (%): 67%
  Population Mitotic Cells (%): 31% and 36%
  Population Normal (%): 93% and 86%
  Population Pyknosed Nuclei (%): 10% and 11%
  Population Tubulin-Different-Phenotype (%): 89% and 90%
  Total Cell Count: 471 and 559
HEK-293T; [3]
  Population Apoptotic (%): 67% and 73%
  Population Fragmented Nuclei (%): 12% and 11%
  Population Healthy Nuclei (%): 61% and 68%
  Population Hoechst High Intensity Objects (%): 20% and 22%
  Population Membrane Permeable-Phenotype (%): 4% and 3%
  Population Mitochondria Different-Phenotype (%): 78% and 68%
  Population Mitotic Cells (%): 32% and 26%
  Population Normal (%): 79% and 77%
  Population Pyknosed Nuclei (%): 26% and 19%
  Population Tubulin-Different-Phenotype (%): 55% and 65%
  Total Cell Count: 453 and 440
Fibroblast; [4]
  Population Apoptotic (%): 45% and 36%
  Population Fragmented Nuclei (%): 21% and 15%
  Population Healthy Nuclei (%): 62% and 60%
  Population Hoechst High Intensity Objects (%): 0%
  Population Membrane Permeable-Phenotype (%): 7% and 10%
  Population Mitochondria Different-Phenotype (%): 1% and 3%
  Population Mitotic Cells (%): 54% and 63%
  Population Normal (%): 99% and 100%
  Population Pyknosed Nuclei (%): 15% and 24%
  Population Tubulin-Different-Phenotype (%): 40% and 48%
  Total Cell Count: 296 and 182
Fibroblast; [5]
  Population Apoptotic (%): 40% and 46%
  Population Fragmented Nuclei (%): 13% and 23%
  Population Healthy Nuclei (%): 60% and 59%
  Population Hoechst High Intensity Objects (%): 0%
  Population Membrane Permeable-Phenotype (%): 5% and 13%
  Population Mitochondria Different-Phenotype (%): 12% and 13%
  Population Mitotic Cells (%): 59% and 53%
  Population Normal (%): 100%
  Population Pyknosed Nuclei (%): 26% and 17%
  Population Tubulin-Different-Phenotype (%): 84% and 85%
  Total Cell Count: 323 and 282
Fibroblast; [6]
  Population Apoptotic (%): 54% and 58%
  Population Fragmented Nuclei (%): 18% and 23%
  Population Healthy Nuclei (%): 63% and 57%
  Population Hoechst High Intensity Objects (%): 1% and 0%
  Population Membrane Permeable-Phenotype (%): 3% and 2%
  Population Mitochondria Different-Phenotype (%): 3% and 5%
  Population Mitotic Cells (%): 45% and 41%
  Population Normal (%): 98% and 99%
  Population Pyknosed Nuclei (%): 18% and 19%
  Population Tubulin-Different-Phenotype (%): 43% and 40%
  Total Cell Count: 282 and 205
Fibroblast; [1]
  Population Apoptotic (%): 79% and 73%
  Population Fragmented Nuclei (%): 16% and 25%
  Population Healthy Nuclei (%): 46% and 50%
  Population Hoechst High Intensity Objects (%): 0%
  Population Membrane Permeable-Phenotype (%): 2% and 6%
  Population Mitochondria Different-Phenotype (%): 38% and 39%
  Population Mitotic Cells (%): 20% and 26%
  Population Normal (%): 100% and 99%
  Population Pyknosed Nuclei (%): 37% and 23%
  Population Tubulin-Different-Phenotype (%): 88% and 92%
  Total Cell Count: 281 and 274
Fibroblast; [2]
  Population Apoptotic (%): 65% and 85%
  Population Fragmented Nuclei (%): 21% and 25%
  Population Healthy Nuclei (%): 64% and 61%
  Population Hoechst High Intensity Objects (%): 1% and 0%
  Population Membrane Permeable-Phenotype (%): 4%
  Population Mitochondria Different-Phenotype (%): 2% and 5%
  Population Mitotic Cells (%): 34% and 14%
  Population Normal (%): 98% and 99%
  Population Pyknosed Nuclei (%): 14% and 12%
  Population Tubulin-Different-Phenotype (%): 44% and 38%
  Total Cell Count: 307 and 222
Fibroblast; [3]
  Population Apoptotic (%): 97% and 94%
  Population Fragmented Nuclei (%): 18% and 24%
  Population Healthy Nuclei (%): 22% and 18%
  Population Hoechst High Intensity Objects (%): 1% and 0%
  Population Mitochondria Different-Phenotype (%): 46% and 48%
  Population Mitotic Cells (%): 2% and 5%
  Population Normal (%): 98% and 99%
  Population Pyknosed Nuclei (%): 58% and 57%
  Population Tubulin-Different-Phenotype (%): 77% and 93%
  Total Cell Count: 199 and 171
